ChEMBL document CHEMBL3351523 (Bioorg Med Chem, 2014)

Experiments:
[1] = Cytotoxicity against mock-infected human MT4 cells after 96 hrs by MTT assay; assay type: cell-based
Procedure, shortened: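 Exponentially growing MT-4 cells were seeded at 1 × 10^5 cells/mL in RPMI-1640 with 10% FBS and held at 37 °C, 5% CO2 with serial compound dilutions. Viability was read by MTT after 96 h. CC50 from linear regression against untreated controls.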

[2] = system: Human immunodeficiency virus 1; experiment: Antiviral activity against HIV1 infected in human MT4 cells assessed as inhibition of virus-induced cytopathogenicity after 4 days by MTT assay; assay type: functional, organism-based; details: Human immunodeficiency virus 1, MT4, 96 h
Procedure, shortened: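 MT-4 cells (1 × 10^4/well in RPMI) were infected acutely with HIV-1 IIIB, 100 CCID50 (m.o.i. 0.01), with serial dilutions from 100 µM, 1:5. After 4 days at 37 °C, protection from virus-induced cytopathogenicity was read by MTT. EC50 came from linear regression against untreated controls.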

[3] = Cytotoxicity against mock-infected MDBK cells after 48 to 96 hrs by MTT assay; assay type: cell-based, Bos taurus; details: cattle
Procedure, shortened: (§1)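 Mock-infected MDBK (6 × 10^5 cells/mL; MEM-E, 10% horse serum, 1 mM pyruvate) or BHK (1 × 10^6 cells/mL; MEM-E, 10% FBS) cells were incubated at 37 °C, 5% CO2 with serial dilutions from 100 µM, 1:5. Viability by MTT after 48–96 h. CC50 from linear regression against untreated controls.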

[4] = system: Bovine viral diarrhea virus 1; experiment: Antiviral activity against Bovine viral diarrhea virus infected in MDBK cells assessed as inhibition of virus-induced cytopathogenicity after 3 to 4 days by MTT assay; assay type: functional, organism-based; details: Bovine viral diarrhea virus isolates and strains
[5] = Cytotoxicity against mock-infected BHK21 cells after 48 to 96 hrs by MTT assay; assay type: functional; details: Mesocricetus auratus, BHK-21; procedure, shortened: as §1
Yellow fever virus = experiment: Antiviral activity against Yellow fever virus infected in BHK21 cells assessed as inhibition of virus-induced cytopathogenicity after 3 to 4 days by MTT assay; assay type: functional, organism-based; details: BHK-21
Reovirus sp. = experiment: Antiviral activity against Reovirus type-1 infected in BHK21 cells assessed as inhibition of virus-induced cytopathogenicity after 3 to 4 days by MTT assay; assay type: functional, organism-based; details: BHK-21
[6] = Cytotoxicity against mock-infected african green monkey Vero 76 cells after 48 to 96 hrs by MTT assay; assay type: cell-based; details: chlorocebus sabaeus, mock-infected Vero 76 cells
Coxsackievirus B5 = experiment: Antiviral activity against Coxsackievirus B5 infected in african green monkey Vero 76 cells assessed as reduction in plaque number after 3 days by plaque reduction assay; assay type: functional, organism-based; details: Enterovirus B, 72 h
Poliovirus 1 = experiment: Antiviral activity against Poliovirus type 1 Sabin strain infected in african green monkey Vero 76 cells assessed as reduction in plaque number after 2 days by plaque reduction assay; assay type: functional, organism-based; details: Enterovirus C, 48 h
[7] = system: Respiratory syncytial virus; experiment: Antiviral activity against Respiratory syncytial virus infected in african green monkey Vero 76 cells assessed as reduction in plaque number after 5 days by plaque reduction assay; assay type: functional, organism-based; details: human respiratory syncytial virus, 120 h
[8] = system: Vesicular stomatitis virus; experiment: Antiviral activity against Vesicular stomatitis virus infected in african green monkey Vero 76 cells assessed as reduction in plaque number after 2 days by plaque reduction assay; assay type: functional, organism-based; details: 48 h
Vaccinia virus = experiment: Antiviral activity against Vaccinia Virus infected in african green monkey Vero 76 cells assessed as reduction in plaque number after 3 days by plaque reduction assay; assay type: functional, organism-based; details: Orthopoxvirus vaccinia, 72 h
Human alphaherpesvirus 1 = experiment: Antiviral activity against HSV1 infected in african green monkey Vero 76 cells assessed as reduction in plaque number after 3 days by plaque reduction assay; assay type: functional, organism-based; details: Human alphaherpesvirus 1, Vero, 72 h

Row | SMILES | CC50 at 96 h [1] [µM] | EC50 [2] [µM] | CC50 [3] [µM] | EC50 [4] [µM] | CC50 [5] [µM] | EC50 (Yellow fever virus) [µM] | EC50 (Reovirus sp.) [µM] | CC50 [6] [µM] | EC50 (Coxsackievirus B5) [µM] | EC50 (Poliovirus 1) [µM] | EC50 [7] [µM] | EC50 [8] [µM] | EC50 (Vaccinia virus) [µM] | EC50 (Human alphaherpesvirus 1) [µM]
1 | CC(=O)Nc1ccc(Cc2nc3cc(Cl)c(Cl)cc3[nH]2)cc1 | > 100 | > 100 | > 100 | > 100 | > 100 | > 100 | > 100 | > 100 | > 100 | > 100 | > 100 | > 100 | > 100 | > 100
2 | Nc1nc2c(ncn2COCCO)c(=O)[nH]1 [ACYCLOVIR] | > 100 |  | > 100 | > 100 | > 100 | > 100 | > 100 | > 100 | > 100 | > 100 | > 100 | > 100 | > 100 | 1.2
3 | c1ccc2[nH]c(C[C@H]3CCCN4CCCC[C@H]34)nc2c1 | > 100 | > 100 | > 100 | > 100 | > 100 | > 100 | > 100 | > 100 | > 100 | > 100 | > 100 | > 100 | > 100 | > 100
4 | CC1(c2nc3ccccc3[nH]2)CCC(C#N)C(C)(C)O1 (stereo unspecified) | > 100 | > 100 | > 100 | > 100 | > 100 | > 100 | > 100 | > 100 |  | > 100 |  | > 100 |  | > 100
5 | CC(CC(=O)O)n1c(-c2ccccc2)nc2ccccc21 (stereo unspecified) | > 100 | > 100 | > 100 | > 100 | > 100 | > 100 | > 100 | > 100 | > 100 | > 100 | > 100 | > 100 | > 100 | > 100
6 | c1ccc2[nH]c(C3CCCCO3)nc2c1 (stereo unspecified) | > 100 | > 100 | > 100 | > 100 | > 100 | > 100 | > 100 | > 100 |  | > 100 |  | > 100 |  | > 100
7 | Clc1ccc2[nH]c(C[C@@H]3CCCN4CCCC[C@H]34)nc2c1 | 53 | > 100 | 77 | 17 | 52 | > 100 | > 100 | > 100 | > 100 | > 100 | > 100 | > 100 | > 100 | > 100
8 | CCCCn1c(-c2ccc(OC)cc2)nc2cc(C(F)(F)F)ccc21 | > 100 | > 100 | 22 | > 100 | 35 | > 100 | > 100 | 80 | > 100 | 25 | > 100 | > 100 | > 100 | > 100
9 | CCN(CC)CCCn1c(-c2ccc(OC)cc2)nc2cc(C(F)(F)F)ccc21 | > 100 | > 100 | > 100 | > 100 | 76 | > 100 | > 100 | > 100 | > 100 | > 100 | > 100 | > 100 | > 100 | > 100
10 | Clc1ccc2[nH]c(CCCC3NCC4CNCC3C4)nc2c1 (stereo unspecified) | > 100 | > 100 | > 100 | > 100 | > 100 | 25 | > 100 | > 100 | > 100 | > 100 | > 100 | > 100 | > 100 | > 100
11 | CC(=O)Nc1ccc(Cc2nc3cc(C(F)(F)F)ccc3[nH]2)cc1 | > 100 | > 100 | > 100 | > 100 | > 100 | > 100 | > 100 | > 100 | > 100 | > 100 | > 100 | > 100 | > 100 | > 100
12 | CC(=O)Nc1ccc(Cc2nc3ccccc3[nH]2)cc1 | > 100 | > 100 | > 100 | > 100 | > 100 | > 100 | > 100 | > 100 | > 100 | > 100 | > 100 | > 100 | > 100 | > 100
13 | CCc1nc2ccccc2[nH]1 | > 100 | > 100 | > 100 | > 100 | > 100 | > 100 | > 100 | > 100 | > 100 | > 100 | > 100 | > 100 | > 100 | > 100
14 | CC(CC(=O)O)n1c(Cc2ccc(Cl)cc2)nc2ccccc21 (stereo unspecified) | > 100 | > 100 | > 100 | > 100 | > 100 | > 100 | > 100 | > 100 | > 100 | > 100 | > 100 | > 100 | > 100 | > 100
15 | CC1(c2nc3ccccc3[nH]2)CCC(C(N)=O)C(C)(C)O1 (stereo unspecified) | > 100 | > 100 | > 100 | > 100 | > 100 | > 100 | > 100 | > 100 |  | > 100 |  | > 100 |  | > 100
16 | Clc1ccc2[nH]c(C3CCCCO3)nc2c1 (stereo unspecified) | > 100 | > 100 | > 100 | > 100 | > 100 | > 100 | > 100 | > 100 |  | 20 |  | > 100 |  | > 100
17 | Clc1cc2nc(C3CCCCO3)[nH]c2cc1Cl (stereo unspecified) | 6 | > 100 | > 100 | > 100 | > 100 | > 100 | > 100 | > 100 |  | 60 |  | > 100 |  | > 100
18 | ClC1(Cl)C2CCOC21n1cnc2ccccc21 (stereo unspecified) | 33 | > 100 |  |  |  |  |  |  |  |  |  |  |  | 
19 | CC1(c2nc3cc(Cl)c(Cl)cc3[nH]2)CCC(CO)C(C)(C)O1 (stereo unspecified) | 33 | > 100 | > 100 | 46 | > 100 | > 100 | > 100 | > 100 |  | 12 |  | > 100 |  | 60
20 | c1ccc2c(c1)ncn2C1CCCCO1 (stereo unspecified) | > 100 | > 100 | > 100 | > 100 | > 100 | > 100 |  |  |  |  |  |  |  | 
21 | Clc1cc2nc(C3CCCO3)[nH]c2cc1Cl (stereo unspecified) |  |  | > 100 | > 100 | > 100 | > 100 |  |  |  |  |  |  |  | 
22 | FC(F)(F)c1ccc2[nH]c(C3CCCCO3)nc2c1 (stereo unspecified) | 97 | > 100 | > 100 | > 100 | > 100 | > 100 | > 100 | > 100 |  | > 100 |  | > 100 |  | > 100
23 | O=C1Nc2ccc(Cl)cc2[C@@](C#CC2CC2)(C(F)(F)F)O1 [EFAVIRENZ] | 38 |  |  |  |  |  |  |  |  |  |  |  |  | 
24 | O=C1c2ccccc2-n2c(nc3cccnc32)CN1C[C@@H]1CCCN2CCCC[C@H]12 | 31 | > 100 | 91 | 17 | 37 | > 100 |  | > 90 | > 100 | > 100 | > 100 | > 100 | > 100 | 
25 | Clc1cc2ncn(C3CCCO3)c2cc1Cl (stereo unspecified) | > 100 | > 100 | > 100 | > 100 | > 100 | > 100 | > 100 |  |  |  |  |  |  | 
